Assay results published in ChEMBL document CHEMBL1800073, “Inhibition of 1-deoxy-D-xylulose-5-phosphate reductoisomerase by lipophilic phosphonates: SAR, QSAR, and crystallographic studies” (J Med Chem, 2011).
Activity calls are given as the source filed them. The calls are words filed in the database; no cut-off is given here.

Experiments:
[1] = Inhibition of Escherichia coli recombinant DXR using DXP as substrate and MgCl2 as cofactor preincubated for 10 mins
Method in brief: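 Purified enzyme at 10 nM in 50 mM HEPES pH 7.5 with 2 mM MgCl2, 50 µM NADPH and 25 µg/mL BSA. Inhibitor was preincubated with the enzyme for 10 min at 30 °C, then 100 µM DXP was added. IC50 came from dose-response fits of initial velocities, at least three experiments.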

[2] = target: T1, 1-deoxy-D-xylulose 5-phosphate reductoisomerase (Mycobacterium tuberculosis) (UniProt P9WNS1); test: Inhibition of Mycobacterium tuberculosis recombinant DXR expressed in Escherichia coli BL21 (DE3) using DXP as substrate and MgCl2 as cofactor at 100 uM preincubated for 10 mins
T1 sequence (whole entry): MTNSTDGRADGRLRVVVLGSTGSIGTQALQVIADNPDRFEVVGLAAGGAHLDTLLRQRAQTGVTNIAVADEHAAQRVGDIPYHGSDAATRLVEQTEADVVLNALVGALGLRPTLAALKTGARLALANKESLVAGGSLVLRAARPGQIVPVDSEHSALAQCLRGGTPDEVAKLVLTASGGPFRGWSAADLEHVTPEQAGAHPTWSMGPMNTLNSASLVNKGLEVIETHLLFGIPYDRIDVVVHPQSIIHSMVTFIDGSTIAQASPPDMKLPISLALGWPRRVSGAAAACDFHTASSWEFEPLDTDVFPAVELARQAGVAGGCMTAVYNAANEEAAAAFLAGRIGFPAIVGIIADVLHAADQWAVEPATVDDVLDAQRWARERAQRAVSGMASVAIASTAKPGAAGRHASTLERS
Method in brief: (§1)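 Assay used 50 nM enzyme in 50 mM HEPES pH 7.6 with 4 mM MgCl2, 50 µM NADPH and 25 µg/mL BSA, plus 100 µM DXP added after a 10 min, 30 °C preincubation. IC50 came from initial velocities, at least three experiments.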

Escherichia coli = test: Inhibition of Escherichia coli recombinant DXR using DXP as substrate and MgCl2 as cofactor at 100 uM preincubated for 10 mins
Method in brief: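 Purified recombinant EcDXR (10 nM) with 2 mM MgCl2, 50 µM NADPH, 50 mM HEPES pH 7.5, 25 µg/mL BSA. Inhibitor pre-incubated with enzyme 10 min at 30 °C; reaction started with 100 µM DXP; NADPH consumption followed at 340 nm.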

[3] = target: T2, 1-deoxy-D-xylulose 5-phosphate reductoisomerase (Mycobacterium tuberculosis, UniProt P9WNS1); test: Inhibition of Mycobacterium tuberculosis recombinant DXR expressed in Escherichia coli BL21 (DE3) using DXP as substrate and MgCl2 as cofactor preincubated for 10 mins; method in brief: as §1
T2 sequence (P9WNS1 whole entry): T1 sequence (whole entry)

[4] = Inhibition of DXR

SMILES | pKi [1] | inhibition [2] | inhibition (Escherichia coli) | Ki [1] | Ki [3] | IC50 [4]
O=P(O)(O)Cc1cccc(O)c1O | 3.52 | inactive | inactive | – | – | –
O=c1ccc(-c2ccccc2)cn1O [1-HYDROXY-5-PHENYLPYRIDIN-2(1H)-ONE] | – | – | – | 0.7 µM | 21.8 µM | –
O=C(NO)c1ccccn1 | < 3.52 | inactive | inactive | – | – | –
O=c1cccc(CCP(=O)(O)O)[nH]1 | 3.52 | inactive | inactive | – | – | –
O=c1ccc(CP(=O)(O)O)cn1O | 3.52 | inactive | inactive | – | – | –
O=P(O)(O)CCCc1ccccn1 | 5.02 | inactive | – | 9.5 µM | – | –
O=C(Cc1ccccn1)NO | 3.52 | inactive | inactive | – | – | –
O=C(O)Cc1ccccn1 | 3.52 | inactive | inactive | – | – | –
O=P(O)(O)CCc1ccccc1O | 3.52 | inactive | inactive | – | – | –
O=C(O)Cc1cccnc1 | < 3.52 | inactive | inactive | – | – | –
O=C(O)Cc1ccncc1 | 3.52 | inactive | inactive | – | – | –
O=P(O)(O)Cc1cccnc1 | 5.3 | inactive | – | 5 µM | – | –
O=P(O)(O)C(Nc1nccc2ccccc12)P(=O)(O)O | – | – | – | 6.3 µM | – | 4 µM
O=CN(O)CCC(c1ccc(Cl)c(Cl)c1)P(=O)(O)O (centres undefined) | 7.24 | – | – | 0.058 µM | 1.2 µM | –
O=C(O)Cc1ccc(-c2ccccc2)cn1 | < 3.52 | inactive | inactive | – | – | –
O=P(O)(O)Cc1cc(-c2ccc(F)cc2)ccn1 | 5.46 | inactive | – | 3.5 µM | – | –
Cc1ccc(-c2ccc(CP(=O)(O)O)nc2)cc1 | 5.41 | inactive | – | 3.9 µM | – | –
CC(=O)N(O)CCC(c1ccc(Cl)c(Cl)c1)P(=O)(O)O (racemic) | 7.44 | – | – | 0.036 µM | 1.5 µM | –
O=P(O)(O)Cc1ccc(Cl)c(Cl)c1 | 3.52 | inactive | inactive | – | – | –
O=P(O)(O)Cc1ccc(-c2ccc3ccccc3c2)cn1 | 4.86 | inactive | – | 13.9 µM | – | –
O=P(O)(O)Cc1ccncc1 | 5.46 | – | – | 3.5 µM | 6.8 µM | –
O=C(O)c1ccc(-c2ccccc2)cn1 | < 3.52 | inactive | inactive | – | – | –
O=P(O)(O)C(Nc1ccc(Cl)cn1)P(=O)(O)O | – | inactive | – | 15.3 µM | – | 7 µM
O=P(O)(O)Cc1ccncn1 | 5.46 | – | – | 3.5 µM | 12.4 µM | –

SMILES | pKi [1] | inhibition [2] | inhibition (Escherichia coli) | Ki [1] | Ki [3] | IC50 [4]
O=C(O)c1ccccn1 [2-PICOLINIC ACID] | 3.52 | inactive | inactive | – | – | –
O=P(O)(O)c1ccccc1 [PHENYLPHOSPHONIC ACID] | 3.52 | inactive | inactive | – | – | –
O=P(O)(O)Cc1ccc2ccccc2n1 | 5.1 | – | – | 7.9 µM | 6.9 µM | –
O=P(O)(O)Cc1ccccc1 [BENZYLPHOSPHONIC ACID] | 3.52 | inactive | inactive | – | – | –
O=P(O)(O)Cc1ccccn1 [PYRIDIN-2-YLMETHYLPHOSPHONIC ACID] | 5.64 | – | – | 2.3 µM | 1.6 µM | –
COc1cccc(-c2ccc(CP(=O)(O)O)nc2)c1 | 5.46 | inactive | – | 3.6 µM | – | –
O=P(O)(O)CCc1ccccc1 | 3.52 | inactive | inactive | – | – | –
O=P(O)(O)Cc1ccc(-c2ccccc2)cn1 | 6.38 | – | – | 0.42 µM | 3.2 µM | –
O=C(Cc1ccc(-c2ccccc2)cn1)NO | < 3.52 | inactive | inactive | – | – | –
O=P(O)(O)Cc1cnccn1 | 4.95 | inactive | – | 11.2 µM | – | –
O=P(O)(O)Cc1ccc(Br)cn1 | 5.17 | – | – | 6.7 µM | 45.2 µM | –
O=P(O)(O)Cc1cccc(Br)n1 | 5.46 | inactive | – | 3.6 µM | – | –
O=P(O)(O)c1ccccn1 | 3.52 | inactive | inactive | – | – | –
O=P(O)(O)Cc1ccc(-c2ccc(Cl)cc2)cn1 | 5.8 | inactive | – | 1.6 µM | – | –
O=P(O)(O)Cc1cc(-c2ccccc2)ccn1 | 5.96 | – | – | 1.1 µM | 6.9 µM | –
O=P(O)(O)Cc1cccc(-c2ccccc2)n1 | 5.46 | inactive | – | 3.5 µM | – | –
O=S(=O)(O)Cc1ccc(-c2ccccc2)cn1 | < 3.52 | inactive | inactive | – | – | –
O=P(O)(O)Cc1cc(Br)ccn1 | 5.46 | – | – | 3.5 µM | 32.7 µM | –
O=P(O)(O)Cc1ccc(-c2ccc(F)cc2)cn1 | 5.96 | – | – | 1.1 µM | 50.7 µM | –
O=P(O)(O)Cc1ccc(OCc2ccccc2)cn1 | 3.52 | inactive | inactive | – | – | –
O=P(O)(O)Cc1ccc(O)cn1 | 6.15 | – | – | 0.7 µM | 17.3 µM | –
O=P(O)(O)CCc1ccccn1 | 4.73 | inactive | – | 18.6 µM | – | –
CC(=O)N(O)CCCP(=O)(O)O [FR-900098] | 7.72 | – | – | 0.019 µM | 0.13 µM | –
